Legend:
[1] = Drug level in human hepatic microsomes treated with 100 uM of [14C]Sipoglitazar after 4 hrs by HPLC analysis in presence of UDPGA; assay type: ADME, Liver
Procedure, shortened: (§1)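 Preparative glucuronidation: [14C]sipoglitazar 100 μmol/L with human liver microsomes (2 mg protein/mL) and UDPGA 5 mmol/L, 37°C, 4 h. Supernatant concentrated under nitrogen, then separated by radio-HPLC on ODS columns at 40°C or 4°C with acetonitrile/water/TFA gradient to resolve the glucuronide isomers.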

[2] = Chemical stability of the compound in acetate buffer at pH 4.4 at 10 uM up to 4 hrs; assay type: physicochemical; conditions: pH 4.4, 4 h
Procedure, shortened: (§2)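 [14C]glucuronide isomer (G1 or G2) at 10 μmol/L final, incubated at 37°C in 50 mmol/L potassium phosphate buffer (pH 7.4), acetate buffer (pH 4.4), rat bile or human plasma. Samples taken at 0, 5, 30 min and 1, 2, 4 h (G1) or 0, 1, 2, 4 h (G2). Reaction stopped with equal-volume acetonitrile and centrifuged. Supernatant analysed by radio-HPLC. Each species reported as % of total radioactivity.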

[3] = Chemical stability of the compound in potassium phosphate buffer at pH 7.4 assessed as formation of sipoglitazar at 10 uM up to 4 hrs; assay type: physicochemical; conditions: pH 7.4, 4 h; procedure, shortened: as §2
[4] = Stability of the compound in rat bile assessed as formation of sipoglitazar at 10 uM up to 4 hrs; assay type: ADME, tissue-based; procedure, shortened: as §2
Plasma [5] = assay: Stability of the compound in human plasma assessed as formation of sipoglitazar at 10 uM up to 4 hrs; assay type: ADME, cell-free; procedure, shortened: as §2
[6] = Drug metabolism in human hepatic microsomes assessed as formation of sipoglitazar at 10 uM after 10 mins by HPLC analysis in presence of NADPH; assay type: ADME, Liver, Microsome
Procedure, shortened: (§3)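 Human liver microsomes (1 mg protein/mL), 10 μmol/L [14C]glucuronide isomer, 5 mmol/L MgCl2, with or without NADPH-generating system (5 mmol/L G6P, 0.5 mmol/L β-NADP+, 1.5 U/mL G6PDH) in 50 mmol/L KPB. Incubated 37°C, 10 min. Acetonitrile quench, then radio-HPLC.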

[7] = Drug metabolism in human hepatic microsomes assessed as formation of beta-1-O-acyl glucuronide conjugate of sipoglitazar at 100 uM after 4 hrs by HPLC analysis in presence of UDPGA; assay type: ADME, Liver, Microsome; procedure, shortened: as §1
[8] = Drug metabolism in human hepatic microsomes assessed as formation of alpha-2-O-acyl glucuronide conjugate of sipoglitazar at 100 uM after 4 hrs by HPLC analysis in presence of UDPGA; assay type: ADME, Liver, Microsome; procedure, shortened: as §1
[9] = Drug metabolism in human hepatic microsomes assessed as formation of 3-(3-hydroxy-1-{4-[(2-phenyl-1,3-thiazol-4-yl)methoxy]benzyl}-1H-pyrazol-4-yl)propanoic acid at 10 uM after 30 mins by LC-MS and LC-MS/MS analysis in presence of gemfibrozil, NADPH and UDPGA; assay type: ADME, Liver, Microsome; conditions: 0.5 h
Procedure, shortened: (§4)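 Human liver microsomes (0.5 mg protein/mL), 10 μmol/L [14C]sipoglitazar, 5 mmol/L MgCl2, alamethicin 50 μg/mL and UDPGA 5 mmol/L, with or without NADPH-generating system. Gemfibrozil added at 0, 10, 30, 100 or 300 μmol/L final, in 50 mmol/L KPB pH 7.4. Incubated 37°C, 30 min. Acetonitrile quench, then radio-HPLC.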

[10] = Drug metabolism in human hepatic microsomes assessed as formation of 3-[3-ethoxy-1-(4-hydroxybenzyl)-1H-pyrazol-4-yl]propanoic acid] at 10 uM after 30 mins by LC-MS and LC-MS/MS analysis in presence of gemfibrozil, NADPH and UDPGA; assay type: ADME, Liver, Microsome; conditions: 0.5 h; procedure, shortened: as §4
[11] = Drug metabolism in human hepatic microsomes assessed as elimination of compound at 10 uM after 30 mins by LC-MS and LC-MS/MS analysis in presence of gemfibrozil, NADPH and UDPGA; assay type: ADME, Liver, Microsome; conditions: 0.5 h; procedure, shortened: as §4
[12] = Drug metabolism in human hepatic microsomes assessed as beta-1-O-acyl glucuronide conjugate of sipoglitazar formation at 10 uM after 30 mins by LC-MS and LC-MS/MS analysis in presence of gemfibrozil and UDPGA; assay type: ADME, Liver, Microsome; conditions: 0.5 h; procedure, shortened: as §4
[13] = Drug metabolism in human hepatic microsomes assessed as elimination of compound at 10 uM after 30 mins by LC-MS and LC-MS/MS analysis in presence of gemfibrozil and UDPGA; assay type: ADME, Liver, Microsome; conditions: 0.5 h; procedure, shortened: as §4
[14] = Drug metabolism in cryopreserved primary human hepatocytes assessed as formation of 3-(3-hydroxy-1-{4-[(2-phenyl-1,3-thiazol-4-yl)methoxy]benzyl}-1H-pyrazol-4-yl)propanoic acid at 10 uM after 6 hrs by LC-MS and LC-MS/MS analysis; assay type: ADME, cell-based, Hepatocyte
Procedure, shortened: (§5)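 Cryopreserved human hepatocytes suspended in DMEM at 3 x 10⁵ viable cells/well with 10 μmol/L [14C]sipoglitazar, 37°C, 6 h. Stopped with acetonitrile and centrifuged; supernatant run on radio-HPLC (ODS column, acetonitrile/water/TFA gradient). Metabolites expressed as % of total radioactivity. Means of duplicates.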

[15] = Drug metabolism in cryopreserved primary human hepatocytes assessed as formation of 3-[3-ethoxy-1-(4-hydroxybenzyl)-1H-pyrazol-4-yl]propanoic acid] at 10 uM after 6 hrs by LC-MS and LC-MS/MS analysis; assay type: ADME, cell-based, Hepatocyte; procedure, shortened: as §5
[16] = Drug metabolism in human hepatic microsomes assessed as formation of 3-(3-hydroxy-1-{4-[(2-phenyl-1,3-thiazol-4-yl)methoxy]benzyl}-1H-pyrazol-4-yl)propanoic acid at 10 uM after 6 hrs by LC-MS and LC-MS/MS analysis in presence of NADPH and UDPGA; assay type: ADME, Liver, Microsome
[17] = Drug metabolism in human hepatic microsomes assessed as formation of 3-[3-ethoxy-1-(4-hydroxybenzyl)-1H-pyrazol-4-yl]propanoic acid] at 10 uM after 6 hrs by LC-MS and LC-MS/MS analysis in presence of NADPH and UDPGA; assay type: ADME, Liver, Microsome
[18] = Drug metabolism in human hepatic microsomes assessed as formation of 3-[3-ethoxy-1-(4-hydroxybenzyl)-1H-pyrazol-4-yl]propanoic acid] at 10 uM after 1 hr by LC-MS and LC-MS/MS analysis in presence of NADPH
[19] = Drug metabolism in human hepatic microsomes assessed as formation of 3-(3-hydroxy-1-{4-[(2-phenyl-1,3-thiazol-4-yl)methoxy]benzyl}-1H-pyrazol-4-yl)propanoic acid at 10 uM after 1 hr by LC-MS and LC-MS/MS analysis in presence of NADPH
[20] = Chemical stability of the compound in potassium phosphate buffer at pH 7.4 assessed as formation of alpha-2-O-acyl glucuronide conjugate of sipoglitazar at 10 uM up to 4 hrs; assay type: physicochemical; conditions: pH 7.4, 4 h; procedure, shortened: as §2
[21] = Stability of the compound in rat bile assessed as formation of alpha-2-O-acyl glucuronide conjugate of sipoglitazar at 10 uM up to 4 hrs; assay type: ADME, tissue-based; procedure, shortened: as §2
Plasma [22] = assay: Stability of the compound in human plasma assessed as formation of alpha-2-O-acyl glucuronide conjugate of sipoglitazar at 10 uM up to 4 hrs; assay type: ADME, cell-free; procedure, shortened: as §2
[23] = Drug metabolism in human hepatic microsomes assessed as formation of 3-(3-hydroxy-1-{4-[(2-phenyl-1,3-thiazol-4-yl)methoxy]benzyl}-1H-pyrazol-4-yl)propanoic acid at 10 uM after 10 mins by HPLC analysis in presence of NADPH; assay type: ADME, Liver, Microsome; procedure, shortened: as §3
Cytochrome P450 2C8 = target: T1, Cytochrome P450 2C8 (Homo sapiens, UniProt P10632); assay: Drug metabolism in […] assessed as CYP2C8-mediated formation of 3-(3-hydroxy-1-{4-[(2-phenyl-1,3-thiazol-4-yl)methoxy]benzyl}-1H-pyrazol-4-yl)propanoic acid at 10 uM after 15 mins by HPLC analysis in presence of NADPH; conditions: 0.25 h
T1 sequence (P10632 whole entry): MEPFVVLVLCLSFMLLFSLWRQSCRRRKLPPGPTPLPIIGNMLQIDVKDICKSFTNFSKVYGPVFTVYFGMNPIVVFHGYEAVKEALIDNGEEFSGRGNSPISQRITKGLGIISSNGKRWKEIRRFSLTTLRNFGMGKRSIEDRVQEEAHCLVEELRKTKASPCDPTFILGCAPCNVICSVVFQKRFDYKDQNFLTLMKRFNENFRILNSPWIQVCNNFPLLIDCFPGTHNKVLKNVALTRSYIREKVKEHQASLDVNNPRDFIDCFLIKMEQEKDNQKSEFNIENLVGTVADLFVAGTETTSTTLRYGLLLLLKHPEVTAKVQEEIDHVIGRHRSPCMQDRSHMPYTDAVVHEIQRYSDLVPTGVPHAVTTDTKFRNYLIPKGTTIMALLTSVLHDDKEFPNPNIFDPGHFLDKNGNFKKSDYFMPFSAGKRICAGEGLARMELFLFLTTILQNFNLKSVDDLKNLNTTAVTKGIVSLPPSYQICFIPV
Procedure, shortened: (§6)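 Recombinant CYP-expressing microsomes (80 pmol P450/mL) with 10 μmol/L [14C]glucuronide substrate, 5 mmol/L MgCl2 and NADPH-generating system (5 mmol/L glucose-6-phosphate, 0.5 mmol/L β-NADP+, 1.5 U/mL G6PDH) in 50 mmol/L KPB or Tris-HCl pH 7.4. Incubated 37°C, 15 min. Deethylated product quantified by radio-HPLC. Means of duplicates.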

Cytochrome P450 2B6 = target: T2, Cytochrome P450 2B6 (Homo sapiens, UniProt P20813); assay: Drug metabolism in […] assessed as CYP2B6-mediated formation of 3-(3-hydroxy-1-{4-[(2-phenyl-1,3-thiazol-4-yl)methoxy]benzyl}-1H-pyrazol-4-yl)propanoic acid at 10 uM after 15 mins by HPLC analysis in presence of NADPH; conditions: 0.25 h; procedure, shortened: as §6
T2 sequence (P20813 whole entry): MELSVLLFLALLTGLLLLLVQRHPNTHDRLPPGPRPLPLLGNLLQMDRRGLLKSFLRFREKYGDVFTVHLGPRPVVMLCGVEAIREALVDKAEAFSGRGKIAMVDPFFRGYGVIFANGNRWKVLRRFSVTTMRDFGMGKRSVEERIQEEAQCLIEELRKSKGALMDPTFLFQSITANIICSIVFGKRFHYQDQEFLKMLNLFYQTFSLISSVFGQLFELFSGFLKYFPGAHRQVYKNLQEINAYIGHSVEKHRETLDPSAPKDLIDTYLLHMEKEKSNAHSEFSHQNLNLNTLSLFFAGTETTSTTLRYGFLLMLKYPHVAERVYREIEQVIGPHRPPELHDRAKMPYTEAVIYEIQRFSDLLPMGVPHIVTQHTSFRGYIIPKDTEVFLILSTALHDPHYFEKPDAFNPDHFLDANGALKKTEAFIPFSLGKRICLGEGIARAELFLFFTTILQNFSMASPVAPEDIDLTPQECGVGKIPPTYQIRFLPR

Cytochrome P450 2E1 = Cytochrome P450 2E1 (Homo sapiens, UniProt P05181); assay: Drug metabolism in […] assessed as CYP2E1-mediated formation of 3-(3-hydroxy-1-{4-[(2-phenyl-1,3-thiazol-4-yl)methoxy]benzyl}-1H-pyrazol-4-yl)propanoic acid at 10 uM after 15 mins by HPLC analysis in presence of NADPH; conditions: 0.25 h; procedure, shortened: as §6
[24] = Drug level in human hepatic microsomes treated with 10 uM of [14C]Sipoglitazar after 6 hrs by LC-MS and LC-MS/MS analysis in presence of NADPH; assay type: ADME, Liver
[25] = Drug level in human hepatic microsomes treated with 10 uM of [14C]Sipoglitazar after 6 hrs by LC-MS and LC-MS/MS analysis in presence of UDPGA; assay type: ADME, Liver
Hepatocyte = assay: Drug level in cryopreserved primary human hepatocytes treated with 10 uM of [14C]Sipoglitazar after 6 hrs by LC-MS and LC-MS/MS analysis; assay type: ADME, cell-based; procedure, shortened: as §5
[26] = Drug level in human hepatic microsomes treated with 10 uM of [14C]Sipoglitazar after 6 hrs by LC-MS and LC-MS/MS analysis in presence of NADPH and UDPGA; assay type: ADME, Liver

Sequence of Cytochrome P450 2E1 (P05181 whole entry): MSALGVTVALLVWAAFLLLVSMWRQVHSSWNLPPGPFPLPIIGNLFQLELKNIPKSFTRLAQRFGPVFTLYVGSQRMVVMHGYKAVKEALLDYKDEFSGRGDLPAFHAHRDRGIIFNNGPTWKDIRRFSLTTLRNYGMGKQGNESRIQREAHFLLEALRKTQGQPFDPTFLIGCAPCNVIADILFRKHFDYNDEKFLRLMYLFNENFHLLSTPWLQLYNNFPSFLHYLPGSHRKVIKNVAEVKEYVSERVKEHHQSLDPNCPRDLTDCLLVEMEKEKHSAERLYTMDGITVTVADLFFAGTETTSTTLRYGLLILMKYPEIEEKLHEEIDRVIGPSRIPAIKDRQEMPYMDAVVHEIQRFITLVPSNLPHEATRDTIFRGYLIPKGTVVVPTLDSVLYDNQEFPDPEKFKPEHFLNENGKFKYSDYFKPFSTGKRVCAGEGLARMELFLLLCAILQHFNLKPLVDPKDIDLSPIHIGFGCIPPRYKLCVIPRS

CCOc1nn(Cc2ccc(OCc3csc(-c4ccccc4)n3)cc2)cc1CCC(=O)O[C@@H]1[C@@H](O)[C@H](O)[C@@H](C(=O)O)O[C@@H]1O
Unstable: Stability [3] | Stability [4] | Stability (Plasma [5])
Stable: Stability [2]
metabolite_detected: Drug metabolism [1] | Drug metabolism [6]

CCOc1nn(Cc2ccc(OCc3csc(-c4ccccc4)n3)cc2)cc1CCC(=O)O [SIPOGLITAZAR]
metabolite_detected: Drug metabolism [7] | Drug metabolism [8] | Drug metabolism [14] | Drug metabolism [15] | Drug metabolism [16] | Drug metabolism [17] | Drug metabolism [18] | Drug metabolism [19]
metabolite_not_detected: Drug metabolism [9] | Drug metabolism [10] | Drug metabolism [11] | Drug metabolism [12] | Drug metabolism [13]

CCOc1nn(Cc2ccc(OCc3csc(-c4ccccc4)n3)cc2)cc1CCC(=O)O[C@@H]1O[C@H](C(=O)O)[C@@H](O)[C@H](O)[C@H]1O
Stable: Stability [2]
metabolite_detected: Drug metabolism [1] | Drug metabolism [6] | Drug metabolism [23] | Drug metabolism (Cytochrome P450 2C8)
Unstable: Stability [20] | Stability [3] | Stability [21] | Stability [4] | Stability (Plasma [22]) | Stability (Plasma [5])
metabolite_not_detected: Drug metabolism (Cytochrome P450 2B6) | Drug metabolism (Cytochrome P450 2E1)

O=C(O)CCc1cn(Cc2ccc(OCc3csc(-c4ccccc4)n3)cc2)nc1O
metabolite_detected: Drug metabolism [24] | Drug metabolism [25] | Drug metabolism (Hepatocyte) | Drug metabolism [26]

CCOc1nn(Cc2ccc(O)cc2)cc1CCC(=O)O
metabolite_detected: Drug metabolism [24] | Drug metabolism [25] | Drug metabolism (Hepatocyte) | Drug metabolism [26]

From ChEMBL document CHEMBL3525976, “An unusual metabolic pathway of sipoglitazar, a novel antidiabetic agent: cytochrome P450-catalyzed oxidation of sipoglitazar acyl glucuronide” (Drug Metab Dispos, 2012)
